From publication PMC7649109 (International Journal for Parasitology: Drugs and Drug …, 2020)
“And” between values parts separate entries of the source, which are not always exact repeats. Equal values may be shown once. Read-outs that look alike come from different tables or passages of the source.

Legend:
T. brucei S427WT = assay: resazurin viability assay, T. brucei s427 wild-type bloodstream forms; type: cell-based; details: Trypanosoma brucei
Summary of the method: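 Bloodstream forms grown in complete HMI-9 with 10% fetal bovine serum at 37 °C/5% CO2. 2 × 10^4 cells/well were exposed for 48 h to 23 doubling dilutions of the test compound or extract, with no-drug controls and 1% (v/v) DMSO per well. Resazurin was then added for a further 24 h. EC50 is the mean ± SEM of at least 3 independent determinations.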

T. brucei B48 = assay: resazurin viability assay, multi-drug resistant T. brucei B48; type: cell-based, Trypanosoma brucei; details: for RF (Resistance factor): Table 5; for RF (Resistance factor) / R. F (Resistance factor): B48 versus s427 WT; for EC50: Trypanosoma brucei; for R. F (Resistance factor): Table 1
Summary of the method: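 s427 wild-type and B48 T. b. brucei bloodstream forms cultured in HMI-9 with 10% FBS at 37 °C/5% CO2. Wells of 2 × 10^4 cells received 23 doubling dilutions (1% v/v DMSO) plus no-drug controls for 48 h, followed by resazurin and 24 h more incubation. EC50 from ≥3 independent determinations. […]; unpaired two-tailed t-test versus s427.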

[1] = system: Trypanosoma congolense IL3000; assay: resazurin viability assay, T. congolense IL3000 bloodstream forms; type: cell-based
Summary of the method: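 Bloodstream-form parasites were grown in MEM base with 10% goat serum, 14 μL/L β-mercaptoethanol, glutamine and antibiotics at 34 °C/5% CO2. Cells at 5 × 10^4/well were exposed to 23 doubling dilutions plus no-drug controls, with DMSO held at 1% (v/v) per well, for 48 h. Resazurin was then added for a further 24 h. EC50 is the mean ± SEM of ≥3 independent determinations.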

[2] = system: Trypanosoma congolense 6C3; assay: resazurin viability assay, diminazene-resistant T. congolense clone 6C3; type: cell-based; details: for RF (Resistance factor): Table 6; for EC50: Trypanosoma congolense, T. congolense 6C3
Summary of the method: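 IL3000 and diminazene-resistant 6C3 T. congolense bloodstream forms grown in MEM base with 10% goat serum, 14 μL/L β-mercaptoethanol, glutamine and antibiotics at 34 °C/5% CO2. 5 × 10^4 cells/well exposed to 23 doubling dilutions (1% v/v DMSO) plus no-drug controls for 48 h, then resazurin for a further 24 h. EC50 from ≥3 independent determinations. RF = […]; unpaired two-tailed t-test versus IL3000.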

[3] = cytotoxicity, resazurin assay on U937 cell line; type: cell-based, human; details: human, U937 cells
U937 cell line = assay: cytotoxicity, resazurin assay on U937 cell line; type: cell-based, human
[4] = cytotoxicity, resazurin assay on RAW 246.7 cell line; type: cell-based, murine; details: mouse, RAW 264.7 macrophage cells (also printed RAW 246.7)
RAW 246.7 cell line = assay: as above; type: cell-based, murine
[5] = read-out: EC50, AVG ± SEM, Table 5, purified compounds, T. b. brucei s427 WT, n = 3
[6] = read-out: EC50, AVG ± SEM, Table 5, purified compounds, T. b. brucei B48, n = 3
[7] = read-out: EC50, AVG ± SEM, Table 6, purified compounds, n = 3
[8] = read-out: EC50, AVG ± SEM, Table 2, control, footnote b: EC50 in μM

For `C=CC(C)(C)c1c(O)cc2c(c1O)C(=O)C[C@@H](c1ccc(O)cc1)O2` [Compound 2, 6-(1,1-dimethylallyl)naringenin], the EC50 (T. brucei S427WT; [5]) was 2.24 µg/mL and 6.58 µM, the “RF (Resistance factor)” value (T. brucei B48) was 1.02 and the EC50 (T. brucei B48; [6]) was 2.28 µg/mL and 6.69 µM. The EC50 [1, 7] was 7.35 µg/mL and 21.6 µM, the “RF (Resistance factor)” value ([2]; 6C3 versus IL3000) was 0.77 and the EC50 [2, 7] was 5.69 µg/mL and 16.7 µM. The EC50 at 24 h [3] was 51.2 µg/mL and 150 µM, the “Selectivity Index (SI) Tbb427 WT” value (U937 cell line; EC50 (U937)/EC50 (T. b. brucei 427 WT)) was 22.8 and the “Selectivity Index (SI) TcoIL3000” value (U937 cell line; EC50 (U937)/EC50 (T. congolense IL3000)) was 9.0. The EC50 at 24 h [4] was 79.9 µg/mL and 235 µM, the “Selectivity Index (SI) Tbb427 WT” value (RAW 246.7 cell line; EC50 (RAW 246.7)/EC50 (T. b. brucei 427 WT)) was 35.7 and the “Selectivity Index (SI) TcoIL3000” value (RAW 246.7 cell line; EC50 (RAW 246.7)/EC50 (T. congolense IL3000)) was 14.0.
With `N=C(N)c1ccc(/N=N/Nc2ccc(C(=N)N)cc2)cc1` [Diminazene] the EC50 [1, 8] was 0.2 ± 0.03 µM, the EC50 [1, 7] was 0.15 ± 0.03 µM and the “R. F (Resistance factor)” value ([2]; Table 2, 6C3 versus IL3000) was 7.75. For the same compound, the “RF (Resistance factor)” value ([2]; 6C3 versus IL3000) was 9.81, the “RF (Resistance factor)” value ([2]; 6C3 versus IL3000, listed as diminazene) was 9.8 and the EC50 [2, 8] was 1.51 ± 0.09 µM. It also gave an EC50 [2, 7] of 1.45 ± 0.04 µM.
With `N=C(N)c1ccc(OCCCCCOc2ccc(C(=N)N)cc2)cc1` [Pentamidine] the EC50 (T. brucei S427WT; read-out: EC50, AVG ± SEM, Table 1, control, footnote b: EC50 in μM, T. brucei s427 WT) was 0.0031 ± 0.0003 µM, the EC50 (T. brucei S427WT; [5]) was 0.0034 ± 0.0004 µM and the “R. F (Resistance factor)” value (T. brucei B48) was 157.84. For the same compound, the “R. F (Resistance factor)” value (T. brucei B48; listed as pentamidine) was 158, the “RF (Resistance factor)” value (T. brucei B48) was 144.08 and the “RF (Resistance factor)” value (T. brucei B48; listed as pentamidine) was 144. The EC50 (T. brucei B48; read-out: EC50, AVG ± SEM, Table 1, control, footnote b: EC50 in μM, T. brucei B48) was 0.482 ± 0.02 µM and the EC50 (T. brucei B48; [6]) was 0.493 ± 0.04 µM.
